How the values were obtained:
Format in all cases: functional
HT-29 [1] = experiment: Cytotoxicity against human HT29 cells at 100 uM after 72 hrs by MTT assay; details: HT-29, 72 h
Outline: (§1)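 Log-phase cells in DMEM with 10% FBS (37 °C, 5% CO2) were plated in duplicate at 2500–4000 cells/well. Agent was added 24 h later at a fixed final concentration of 100 µM and left for 72 h continuous exposure. Read-out was MTT absorbance at 540 nm, expressed as percent growth inhibition, where 100% means total growth inhibition.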

SW480 [2] = experiment: Cytotoxicity against human SW480 cells at 100 uM after 72 hrs by MTT assay; details: SW480, 72 h; outline: as §1
MCF7 [3] = experiment: Cytotoxicity against human MCF7 cells at 100 uM after 72 hrs by MTT assay; details: MCF7, 72 h; outline: as §1
A2780 [4] = experiment: Cytotoxicity against human A2780 cells at 100 uM after 72 hrs by MTT assay; details: A2780, 72 h; outline: as §1
NCI-H460 [5] = experiment: Cytotoxicity against human H460 cells at 100 uM after 72 hrs by MTT assay; details: NCI-H460, 72 h; outline: as §1
A-431 [6] = experiment: Cytotoxicity against human A431 cells at 100 uM after 72 hrs by MTT assay; details: A-431, 72 h; outline: as §1
DU-145 [7] = experiment: Cytotoxicity against human DU145 cells at 100 uM after 72 hrs by MTT assay; details: DU-145, 72 h; outline: as §1
[8] = Cytotoxicity against human BE2C cells at 100 uM after 72 hrs by MTT assay; details: BE(2)-C; outline: as §1
[9] = Cytotoxicity against human SJG2 cells at 100 uM after 72 hrs by MTT assay; details: SJ-G2, 72 h; outline: as §1
HT-29 [10] = experiment: Cytotoxicity against human HT29 cells after 72 hrs by MTT assay; details: HT-29, 72 h
Outline: (§2)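 Cells were grown in DMEM with 10% FBS, bicarbonate, penicillin/streptomycin and 4 mM glutamine at 37 °C under 5% CO2. Log-phase cells were plated in duplicate at 2500–4000 cells/well. After 24 h, medium with or without agent was added (stocks in DMSO or water). Growth inhibition was read by MTT at 540 nm after 72 h continuous exposure. Values are means (SEM) of 3–6 experiments.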

SW480 [11] = experiment: Cytotoxicity against human SW480 cells after 72 hrs by MTT assay; details: SW480, 72 h; outline: as §2
MCF7 [12] = experiment: Cytotoxicity against human MCF7 cells after 72 hrs by MTT assay; details: MCF7, 72 h; outline: as §2
A2780 [13] = experiment: Cytotoxicity against human A2780 cells after 72 hrs by MTT assay; details: A2780, 72 h; outline: as §2
NCI-H460 [14] = experiment: Cytotoxicity against human H460 cells after 72 hrs by MTT assay; details: NCI-H460, 72 h; outline: as §2
A-431 [15] = experiment: Cytotoxicity against human A431 cells after 72 hrs by MTT assay; details: A-431, 72 h; outline: as §2
DU-145 [16] = experiment: Cytotoxicity against human DU145 cells after 72 hrs by MTT assay; details: DU-145, 72 h; outline: as §2
[17] = Cytotoxicity against human SJG2 cells after 72 hrs by MTT assay; details: SJ-G2, 72 h; outline: as §2
[18] = Cytotoxicity against human BE2C cells after 72 hrs by MTT assay; details: BE(2)-C
Outline: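 Cells cultured in DMEM with 10% FBS, bicarbonate, penicillin, streptomycin and 4 mM glutamine at 37 °C, 5% CO2. Log-phase cells plated in duplicate at 2500–4000/well; test agent (DMSO stock) added 24 h later. After 72 h continuous exposure, MTT read at 540 nm; means of 3–6 experiments.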

SMILES | inhibition at 100 µM (HT-29 [1]) | inhibition at 100 µM (SW480 [2]) | inhibition at 100 µM (MCF7 [3]) | inhibition at 100 µM (A2780 [4]) | inhibition at 100 µM (NCI-H460 [5]) | inhibition at 100 µM (A-431 [6]) | inhibition at 100 µM (DU-145 [7]) | inhibition at 100 µM [8] | inhibition at 100 µM [9] | GI50 (HT-29 [10]) | GI50 (SW480 [11]) | GI50 (MCF7 [12]) | GI50 (A2780 [13]) | GI50 (NCI-H460 [14]) | GI50 (A-431 [15]) | GI50 (DU-145 [16]) | GI50 [17] | GI50 [18]
CCCCCCCCN1C(=O)[C@@H]2[C@H](C1=O)[C@@H]1CC[C@H]2O1 | 70% | 65% | 88% | 50% | < 10% | 61% | 44% | 68% | 54% |  |  |  |  |  |  |  |  | 
CCCN1C(=O)[C@@H]2[C@H](C1=O)[C@@H]1CC[C@H]2O1 | 16% | 45% | < 10% | < 10% | < 10% | < 10% | < 10% | < 10% | < 10% |  |  |  |  |  |  |  |  | 
CCC(C)N1C(=O)[C@@H]2[C@H](C1=O)[C@@H]1CC[C@H]2O1 (stereo partly drawn) | < 10% | < 10% | < 10% | < 10% | < 10% | < 10% | < 10% | < 10% | < 10% |  |  |  |  |  |  |  |  | 
CCCCCCN1C(=O)[C@@H]2[C@H](C1=O)[C@@H]1CC[C@H]2O1 | < 10% | < 10% | < 10% | < 10% | < 10% | < 10% | < 10% | < 10% | < 10% |  |  |  |  |  |  |  |  | 
O=C1[C@@H]2[C@H](C(=O)N1CC(O)CO)[C@@H]1CC[C@H]2O1 (stereo partly drawn) | 39% | 69% | > 100% | > 100% | 32% | 60% | 67% | 73% | 27% | > 100 µM | 62 µM | 46 µM | 59 µM | > 100 µM | > 100 µM | > 100 µM | > 100 µM | 
CCCCN1C(=O)[C@@H]2[C@H](C1=O)[C@@H]1CC[C@H]2O1 | < 10% | < 10% | < 10% | < 10% | < 10% | < 10% | < 10% | < 10% | < 10% |  |  |  |  |  |  |  |  | 
CCCCCCCCCCN1C(=O)[C@@H]2[C@H](C1=O)[C@@H]1CC[C@H]2O1 | 20% | 59% | 44% | 44% | > 100% | 52% | 83% | 39% | 72% |  |  |  |  |  |  |  |  | 
O=C1[C@@H]2[C@H](C(=O)N1C1CCCCC1)[C@@H]1CC[C@H]2O1 | < 10% | < 10% | < 10% | < 10% | < 10% | < 10% | < 10% | < 10% | < 10% |  |  |  |  |  |  |  |  | 
C=CCN1C(=O)[C@@H]2[C@H](C1=O)[C@@H]1CC[C@H]2O1 | 19% | 50% | 96% | 67% | 20% | 32% | 15% | 62% | 2% |  |  | 80 µM |  |  |  |  |  | 
C[C@@]12C(=O)OC(=O)[C@]1(C)[C@H]1CC[C@@H]2O1 [CANTHARIDIN] |  |  |  |  |  |  |  |  |  | 3.2 µM | 4.5 µM | 7.5 µM | 4.4 µM | 3.3 µM | 2.9 µM | 2.1 µM | 1.7 µM | 3.7 µM
O=C1OC(=O)C2C3CCC(O3)C12 (stereo not drawn) [DEMETHYL-CANTHARIDIN] |  |  |  |  |  |  |  |  |  | 57 µM | 44 µM | 68 µM | 38 µM | 45 µM | 31 µM | 28 µM | 23 µM | 43 µM
